According to ChEMBL document CHEMBL4190362, “Synthesis, biological evaluation and quantitative structure-active relationships of 1,3-thiazolidin-4-one derivatives. A promising chemical scaffold endowed with high antifungal potency and low cytotoxicity” (Eur J Med Chem, 2017):

Assays:
[1] = test system: Pichia kudriavzevii; assay: Antifungal activity against Candida krusei clinical isolates assessed as inhibition of microbial growth incubated for 24 hrs by broth microdilution method; type: functional
How it was run: (§1)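 Twenty-two clinical Candida isolates (8 C. albicans, 4 C. glabrata, 3 C. tropicalis, 3 C. krusei, 2 C. parapsilosis, 2 C. sake) were identified by colony morphology and biochemistry and subcultured at 35 °C for purity. Compounds were dissolved in DMSO and tested by broth microdilution in Sabouraud dextrose broth per NCCLS/CLSI/EUCAST guidance. Values are geometric mean MIC per species (µg/mL).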

[2] = test system: Staphylococcus aureus; assay: Antibacterial activity against Staphylococcus aureus assessed as inhibition of microbial growth incubated for 18 to 22 hrs by broth microdilution method; type: functional
How it was run: (§2)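 Broth microdilution in Mueller-Hinton II broth following NCCLS recommendations; compounds dissolved in DMSO.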

[3] = test system: Enterococcus faecalis; assay: Antibacterial activity against Streptococcus faecalis assessed as inhibition of microbial growth incubated for 18 to 22 hrs by broth microdilution method; type: functional; how it was run: as §2
[4] = test system: Candida tropicalis; assay: Antifungal activity against Candida tropicalis clinical isolates assessed as inhibition of microbial growth incubated for 24 hrs by broth microdilution method; type: functional; how it was run: as §1
[5] = test system: Candida parapsilosis; assay: Antifungal activity against Candida parapsilosis clinical isolates assessed as inhibition of microbial growth incubated for 24 hrs by broth microdilution method; type: functional; conditions: Lodderomyces parapsilosis; how it was run: as §1
[6] = test system: Klebsiella oxytoca; assay: Antibacterial activity against Klebsiella oxytoca assessed as inhibition of microbial growth incubated for 18 to 22 hrs by broth microdilution method; type: functional; how it was run: as §2
[7] = test system: Escherichia coli; assay: Antibacterial activity against Escherichia coli assessed as inhibition of microbial growth incubated for 18 to 22 hrs by broth microdilution method; type: functional; how it was run: as §2
[8] = test system: Nakaseomyces glabratus; assay: Antifungal activity against Candida glabrata clinical isolates assessed as inhibition of microbial growth incubated for 24 hrs by broth microdilution method; type: functional; how it was run: as §1
[9] = test system: [Candida] sake; assay: Antifungal activity against Candida sake clinical isolates assessed as inhibition of microbial growth incubated for 24 hrs by broth microdilution method; type: functional; conditions: Fermentozyma sake; how it was run: as §1
[10] = test system: Candida albicans; assay: Antifungal activity against Candida albicans clinical isolates assessed as inhibition of microbial growth incubated for 24 hrs by broth microdilution method; type: functional; how it was run: as §1
[11] = test system: Enterobacter; assay: Antibacterial activity against Enterobacter spp. assessed as inhibition of microbial growth incubated for 18 to 22 hrs by broth microdilution method; type: functional; how it was run: as §2
[12] = test system: Staphylococcus warneri; assay: Antibacterial activity against Staphylococcus warneri assessed as inhibition of microbial growth incubated for 18 to 22 hrs by broth microdilution method; type: functional; how it was run: as §2
[13] = test system: Proteus mirabilis; assay: Antibacterial activity against Proteus mirabilis assessed as inhibition of microbial growth incubated for 18 to 22 hrs by broth microdilution method; type: functional; how it was run: as §2
[14] = test system: Streptococcus alpha-hemolyticus (Streptococcus sp.); assay: Antibacterial activity against Streptococcus Streptococcus alpha hemolyticus assessed as inhibition of microbial growth incubated for 18 to 22 hrs by broth microdilution method

SMILES | MIC [1] [µg/mL] | MIC [2] [µg/mL] | MIC [3] [µg/mL] | MIC [4] [µg/mL] | MIC [5] [µg/mL] | MIC [6] [µg/mL] | MIC [7] [µg/mL] | MIC [8] [µg/mL] | MIC [9] [µg/mL] | MIC [10] [µg/mL] | MIC [11] [µg/mL] | MIC [12] [µg/mL] | MIC [13] [µg/mL] | MIC [14] [µg/mL]
C/C(=N/N=C1\NC(=O)CS1)c1ccccc1 | 8 | ≥ 256 | ≥ 256 | 16 | 16 | ≥ 256 | ≥ 256 | 2 | 16 | 2 | ≥ 256 | ≥ 256 | ≥ 256 | ≥ 256
O=C1CS/C(=N/N=C\c2cccnc2)N1 | 16 | ≥ 256 | ≥ 256 | 16 | 16 | ≥ 256 | ≥ 256 | 8 | 16 | 8 | ≥ 256 | ≥ 256 | ≥ 256 | ≥ 256
C/C(=N/N=C1\NC(=O)CS1)c1cccnc1 | 256 | ≥ 256 | ≥ 256 | 256 | 256 | ≥ 256 | ≥ 256 | 256 | 256 | 256 | ≥ 256 | ≥ 256 | ≥ 256 | ≥ 256
O=C1CS/C(=N/N=C\c2ccncc2)N1 | 256 | ≥ 256 | ≥ 256 | 256 | 256 | ≥ 256 | ≥ 256 | 256 | 256 | 256 | ≥ 256 | ≥ 256 | ≥ 256 | ≥ 256
O=C1CS/C(=N/N=C\c2c[nH]c3ccccc23)N1 | 16 | ≥ 256 | ≥ 256 | 8 | 256 | ≥ 256 | ≥ 256 | 16 | 256 | 128 | ≥ 256 | ≥ 256 | ≥ 256 | ≥ 256
O=C1CS/C(=N/N=C\c2ccc3c(c2)OCO3)N1 | 256 | ≥ 256 | ≥ 256 | 256 | 256 | ≥ 256 | ≥ 256 | 256 | 256 | 256 | ≥ 256 | ≥ 256 | ≥ 256 | ≥ 256
C/C(=N\N=C1/NC(=O)CS1)c1cc2ccccc2o1 | 2 | ≥ 256 | ≥ 256 | 2 | 2 | ≥ 256 | ≥ 256 | 8 | 2 | 2 | ≥ 256 | ≥ 256 | ≥ 256 | ≥ 256
C/C(=N/N=C1\NC(=O)CS1)c1cccc([N+](=O)[O-])c1 | 4 | ≥ 256 | ≥ 256 | 2 | 2 | ≥ 256 | ≥ 256 | 4 | 2 | 2 | ≥ 256 | ≥ 256 | ≥ 256 | ≥ 256
O=C1CS/C(=N/N=C\c2ccccn2)N1 | 4 | ≥ 256 | ≥ 256 | 2 | 2 | ≥ 256 | ≥ 256 | 8 | 2 | 2 | ≥ 256 | ≥ 256 | ≥ 256 | ≥ 256
O=C1CS/C(=N/N=C\c2cccc([N+](=O)[O-])c2)N1 | 8 | ≥ 256 | ≥ 256 | 16 | 4 | ≥ 256 | ≥ 256 | 8 | 8 | 16 | ≥ 256 | ≥ 256 | ≥ 256 | ≥ 256
C/C(=N/N=C1\NC(=O)CS1)c1ccncc1 | 16 | ≥ 256 | ≥ 256 | 8 | 256 | ≥ 256 | ≥ 256 | 16 | 256 | 16 | ≥ 256 | ≥ 256 | ≥ 256 | ≥ 256
O=C1CS/C(=N/N=C\c2ccc([N+](=O)[O-])cc2)N1 | 8 | ≥ 256 | ≥ 256 | 4 | 4 | ≥ 256 | ≥ 256 | 8 | 8 | 16 | ≥ 256 | ≥ 256 | ≥ 256 | ≥ 256
C/C(=N/N=C1\NC(=O)CS1)c1ccc([N+](=O)[O-])cc1 | 4 | ≥ 256 | ≥ 256 | 8 | 16 | ≥ 256 | ≥ 256 | 8 | 16 | 4 | ≥ 256 | ≥ 256 | ≥ 256 | ≥ 256
C/C(=N/N=C1\NC(=O)CS1)c1c[nH]c2ccccc12 | 2 | ≥ 256 | ≥ 256 | 8 | 4 | ≥ 256 | ≥ 256 | 8 | 16 | 4 | ≥ 256 | ≥ 256 | ≥ 256 | ≥ 256
C/C(=N/N=C1\NC(=O)CS1)c1ccccc1[N+](=O)[O-] | 8 | ≥ 256 | ≥ 256 | 2 | 2 | ≥ 256 | ≥ 256 | 2 | 2 | 2 | ≥ 256 | ≥ 256 | ≥ 256 | ≥ 256
